Assay results from ChEMBL document CHEMBL3632548, “Oxidized Metabolites of 20-Hydroxyecdysone and Their Activity on Skeletal Muscle Cells: Preparation of a Pair of Desmotropes with Opposite Bioactivities” (J Nat Prod, 2015).
Values belong to the compound of their own block, whether it stands above or below them. The source made the active and inactive calls. The rule behind the calls is not given here.

Assays:
[1] = Drug level in aqueous solution treated with (2S,3R,10R,13R,14S,17S)-2,3,6,14-tetrahydroxy-10,13-dimethyl-17-((2R,3R)-2,3,6-trihydroxy-6-methylheptan-2-yl)-3,4,10,11,12,13,14,15,16,17-decahydro-1H-cyclopenta[a]phenanthren-7(2H)-one at pH 8; format: physicochemical; details: buffer
[2] = Drug level in aqueous solution treated with 20-hydroxyecdysone at 120 mg incubated for 2 days measured at 0.5 to 48 hrs by HPLC-DAD analysis in presence of NaOH; format: physicochemical; details: in vivo
Method in brief: (§1)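 20E (120 mg) is stirred at room temperature (22−25 °C) in 70% aqueous MeOH with 2% NaOH, and aliquots are taken over time. Analysis is by analytical HPLC on a C18 column with an aqueous acetonitrile gradient and 9.6% acetic acid, 1 mL/min. Compounds are quantified from peak AUC at each λmax against calibration dilutions and expressed relative to initial 20E. Three independent experiments; one-phase decay regression.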

[3] = Chemical stability of the compound in basic media at pH 8 at room temperature; format: physicochemical; details: buffer
[4] = Chemical stability of the compound in acidic media at pH 3 at room temperature; format: physicochemical; details: buffer
[5] = biological target: RAC-alpha serine/threonine-protein kinase (Mus musculus) (UniProt P31750); experiment: Induction of Akt phosphorylation in mouse C2C12 cells at 30 ug/ml pretreated with compound for 24 hrs followed by fresh medium with compound addition measured after 2 hrs by Western blot analysis; format: cell-based
Method in brief: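 Differentiated C2C12 myotubes (8 days in horse serum medium) are exposed to 30 μg/mL compound in 10% FBS high-glucose DMEM for 24 h, without overnight serum starvation. Fresh medium with the same compound concentration is added for a further 2 h. Cells are lysed in SDS sample buffer, resolved on 10% SDS-PAGE, transferred to PVDF and probed for phospho- and total Akt.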

[6] = Chemical stability of the compound in neutral media at room temperature; format: physicochemical
C2C12 = experiment: Effect on glucose consumption in mouse C2C12 cells at 30 ug/ml after 24 hrs; format: functional, cell-based
Method in brief: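 C2C12 myoblasts are grown in high-glucose DMEM with 10% FBS at 37 °C, 5% CO2. At confluence they are switched to DMEM with 10% horse serum for 8 days to form myotubes. Myotubes are then given 10% FBS high-glucose DMEM with or without 30 μg/mL compound for 24 h. Glucose remaining in the medium is measured to calculate glucose consumption.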

[7] = Drug level in aqueous solution treated with 20-hydroxyecdysone at 120 mg at pH 6 to 6.5 measured at 6 to 7 hrs hrs by HPLC-DAD analysis; format: physicochemical; details: in vivo
Method in brief: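 20E was reacted with NaOH at room temperature, and the mixture was set to pH 6−6.5 with acetic acid before evaporation under nitrogen. Products were quantified by C18 HPLC with an aqueous acetonitrile gradient, using AUC at λmax against calibration dilutions of isolated compounds. Amounts are expressed relative to initial 20E.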

[8] = Drug level in aqueous solution treated with (2S,3R,5R,10S,13R,17S)-2,3,7-trihydroxy-10,13-dimethyl-17-((2R,3R)-2,3,6-trihydroxy-6-methylheptan-2-yl)-2,3,4,5,12,13,16,17-octahydro-1H-cyclopenta[a]phenanthren-6(10H)-one at 80 degC after 4 days; format: physicochemical; details: buffer, 96 h
[9] = Drug level in aqueous solution treated with (2S,3R,10R,13R,14S,17S)-2,3,6,14-tetrahydroxy-10,13-dimethyl-17-((2R,3R)-2,3,6-trihydroxy-6-methylheptan-2-yl)-3,4,10,11,12,13,14,15,16,17-decahydro-1H-cyclopenta[a]phenanthren-7(2H)-one at pH 3; format: physicochemical; details: buffer
[10] = Chemical stability of the compound at 80 degC; format: physicochemical
[11] = Drug level in aqueous solution treated with (2S,3R,5R,9R,10R,13R,14S,17S)-2,3,14-trihydroxy-10,13-dimethyl-17-((2R,3R)-2,3,6-trihydroxy-6-methylheptan-2-yl)-2,3,4,5,9,11,12,13,14,15,16,17-dodecahydro-1H-cyclopenta[a]phenanthren-6(10H)-one at 120 mg incubated for 2 days measured at 0.5 to 48 hrs by HPLC-DAD analysis in presence of NaOH; format: physicochemical; details: in vivo
Method in brief: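 120 mg 20E stirred with 100 mg NaOH at room temperature (22−25 °C) and sampled over time. Samples were analysed by HPLC on a C18 column using an aqueous acetonitrile gradient with acetic acid at 1 mL/min. Peak AUC was read at each compound's λmax and calibrated against dilutions of isolated compounds. Amounts are relative to initial 20E; three independent experiments.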

[12] = Half life of the compound by HPLC analysis in presence of NaOH; format: physicochemical; method in brief: as §1

Sequence of RAC-alpha serine/threonine-protein kinase (Mus musculus) (P31750 whole entry): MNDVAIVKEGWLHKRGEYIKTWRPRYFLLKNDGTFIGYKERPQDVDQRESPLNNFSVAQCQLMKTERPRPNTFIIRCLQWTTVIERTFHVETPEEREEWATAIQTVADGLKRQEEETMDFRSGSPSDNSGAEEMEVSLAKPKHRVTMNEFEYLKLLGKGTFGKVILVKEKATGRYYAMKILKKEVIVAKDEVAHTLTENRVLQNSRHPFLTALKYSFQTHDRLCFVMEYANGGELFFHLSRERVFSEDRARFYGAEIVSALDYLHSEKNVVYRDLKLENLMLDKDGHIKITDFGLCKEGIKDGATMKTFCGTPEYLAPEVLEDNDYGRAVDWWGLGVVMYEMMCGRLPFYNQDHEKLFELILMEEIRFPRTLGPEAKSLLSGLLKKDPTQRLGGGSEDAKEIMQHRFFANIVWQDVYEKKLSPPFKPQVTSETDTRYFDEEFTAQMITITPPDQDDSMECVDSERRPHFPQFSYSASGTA

Drug metabolism [1]: metabolite_detected
Drug metabolism [2]: metabolite_detected
Stability [3]: Stable
Stability [4]: Stable
Activity [5]: inactive
Stability [6]: Stable
Structure (SMILES): CC(C)(O)CC[C@@H](O)[C@](C)(O)[C@H]1CC=C2C3=C(O)C(=O)[C@@H]4C[C@@H](O)[C@@H](O)C[C@]4(C)C3=CC[C@@]21C
Activity (C2C12): inactive

Structure (SMILES): CC(C)(O)CC[C@@H](O)[C@](C)(O)[C@H]1CC=C2C3=C(CC[C@@]21C)[C@@]1(C)C[C@H](O)[C@H](O)CC1=C(O)C3=O
Drug metabolism [7]: metabolite_detected
Stability [3]: Stable
Stability [4]: Stable
Drug metabolism [8]: metabolite_detected
Activity [5]: Active
Drug metabolism [9]: metabolite_detected
Stability [6]: Stable
Stability [10]: Stable
Activity (C2C12): inactive

Structure (SMILES): CC(C)(O)CC[C@@H](O)[C@](C)(O)[C@H]1CC[C@@]2(O)C3=CC(=O)[C@@H]4C[C@@H](O)[C@@H](O)C[C@]4(C)C3=CC[C@]12C
Activity (C2C12): inactive

Structure (SMILES): CC(C)(O)CC[C@@H](O)[C@](C)(O)[C@H]1CC[C@@]2(O)C3=CC(=O)[C@@H]4C[C@@H](O)[C@@H](O)C[C@]4(C)[C@@]3(O)CC[C@]12C
Drug metabolism [11]: metabolite_detected
Activity (C2C12): inactive

Drug metabolism [2]: metabolite_detected
Structure (SMILES): CC(C)(O)CC[C@@H](O)[C@](C)(O)[C@H]1CC[C@@]2(O)C3=C(CC[C@]12C)[C@@]1(C)C[C@H](O)[C@H](O)CC1=C(O)C3=O
Activity (C2C12): inactive

Structure (SMILES): CC(C)(O)CC[C@@H](O)[C@](C)(O)[C@H]1CC[C@@]2(O)C3=CC(=O)[C@H]4C[C@@H](O)[C@@H](O)C[C@]4(C)[C@@]3(O)CC[C@]12C
Drug metabolism [11]: metabolite_detected
Activity [5]: Active
Activity (C2C12): inactive

half-life [12]: 1.39 h
Activity [5]: inactive
Structure (SMILES): CC(C)(O)CC[C@@H](O)[C@](C)(O)[C@H]1CC[C@@]2(O)C3=CC(=O)[C@@H]4C[C@@H](O)[C@@H](O)C[C@]4(C)[C@H]3CC[C@]12C [20-HYDROXYECDYSONE]
Activity (C2C12): inactive
